Results: ChEMBL document CHEMBL4814000, “Discovery of β-carboline-(phenylsulfonyl)furoxan hybrids as potential anti-breast cancer agents” (Bioorg Med Chem Lett, 2021)
pIC50: −log10 of the molar value. Active and inactive are the calls of the source. The calls are words filed in the database; no cut-off is given here.

Tests used:
[1] = tested on: MCF7; assay: Antiproliferative activity against human MCF7 cells assessed as reduction in cell viability incubated for 72 hrs by CCK-8 assay; type: functional, cell-based; conditions: MCF7, 72 h
Procedure, shortened: (§1)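 CCK-8 viability assay on MCF-7 or MDA-MB-231 cells after 72 h compound exposure; IC50 taken as half inhibitory concentration, reported as mean ± SD of three independent experiments.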

[2] = tested on: MDA-MB-231; assay: Antiproliferative activity against human MDA-MB-231 cells assessed as reduction in cell viability incubated for 72 hrs by CCK-8 assay; type: functional, cell-based; conditions: MDA-MB-231, 72 h; procedure, shortened: as §1
[3] = Nitric oxide releasing activity assessed as amount of NO release measured up to 24 hrs by Griess assay; type: functional; conditions: time hrs <=24
Procedure, shortened: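 Griess assay measuring NO released by compounds in vitro over time; values are averages of three independent experiments.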

Structure (SMILES) | pIC50 [1] | pIC50 [2] | Activity [3]
Cc1nc(C(=O)OCC#CCOc2no[n+]([O-])c2S(=O)(=O)c2ccccc2)cc2c1[nH]c1ccccc12 | 5.05 | 5.16 | –
COc1ccc(-c2nc(C(=O)O)cc3c2[nH]c2ccccc23)cc1 | 4.84 | 4.90 | –

Stronger by pIC50 [1], values ahead:

pIC50 [1] | pIC50 [2] | Structure (SMILES) | Activity [3]
5.16 | 5.24 | Cc1nc(C(=O)OCCCCCCOc2no[n+]([O-])c2S(=O)(=O)c2ccccc2)cc2c1[nH]c1ccccc12 | –
5.81 | 5.64 | COc1ccc(-c2nc(C(=O)NCC(C)Oc3no[n+]([O-])c3S(=O)(=O)c3ccccc3)cc3c2[nH]c2ccccc23)cc1 (configuration not stated) | Active
5.84 | 6.06 | COc1ccc(-c2nc(C(=O)NCCOc3no[n+]([O-])c3S(=O)(=O)c3ccccc3)cc3c2[nH]c2ccccc23)cc1 | Active
